Values after ≈ are worked out from the molar mass of the structure shown. Active and inactive are the calls of the source. The calls are words filed in the database; no cut-off is given here. Numbered stars: 1 amine (or outer) side, 2 acyl side, 3 side chain; on linkers, the order of the positions; unused ones are H or OH. Bridge positions count the residues as written; N and C are the ends. Square brackets hold non-standard residues; d marks the D form. Peptide text beside a SMILES is read from it. * marks the point of attachment. hTyr(3S-OH,4S-OH,3'-OSO3H) = N[C@H](C(=O)O)[C@H](O)[C@@H](O)c1ccc(O)c(OS(=O)(=O)O)c1; pTerphenylCO(4''-OnC5H11) = CCCCCOc1ccc(-c2ccc(-c3ccc(C(=O)*)cc3)cc2)cc1; Orn(4R-OH,5R-OH) = O=C([C@H](C[C@@H](O)[C@@H](O)N[*:3])N[*:1])[*:2]; hTyr(3S-OH,4S-OH) = N[C@H](C(=O)O)[C@H](O)[C@@H](O)c1ccc(O)cc1; Pro(3S-OH,4S-Me) = C[C@H]1CN[C@H](C(=O)O)[C@H]1O; X1 = CCCCCOc1ccc(-c2cc(-c3ccc(C(=O)*)cc3)no2)cc1; Gln(3R-OH) = NC(=O)C[C@@H](O)[C@H](N)C(=O)O; Hyp = O=C(O)[C@@H]1C[C@@H](O)CN1
Key:
[1] = Antifungal activity against Madurella mycetomatis isolate 35 by XTT assay; format: functional
How it was run: (§1)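 Ketoconazole, caspofungin and anidulafungin diluted in DMSO, micafungin in normal saline. Viability read by XTT reduction. MIC is the first concentration giving >80% spectrophotometric reduction. Done independently in triplicate.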

[2] = Antifungal activity against Madurella mycetomatis isolate 31 by XTT assay; format: functional; how it was run: as §1
[3] = Antifungal activity against Madurella mycetomatis isolate 39 by XTT assay; format: functional; how it was run: as §1
[4] = Antifungal activity against Madurella mycetomatis isolate 50 by XTT assay; format: functional; how it was run: as §1
[5] = Antifungal activity against Madurella mycetomatis isolate 41 by XTT assay; format: functional; how it was run: as §1
[6] = Antifungal activity against Madurella mycetomatis isolate 36 by XTT assay; format: functional; how it was run: as §1
[7] = Antifungal activity against Madurella mycetomatis isolate 45 by XTT assay; format: functional; how it was run: as §1
Madurella mycetomatis = assay: Inhibition of beta-1,3-D-glucan synthesis in Madurella mycetomatis isolate 55 after 7 days by […] assay; format: functional
How it was run: (§2)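 A hyphal suspension in RPMI was exposed to drug in tubes for 7 days at 37°C. Mycelium was freeze-dried, taken up in 1 M NaOH, probe-sonicated for 15 s and held at 52°C for 30 min. Glucan was measured by aniline blue fluorescence with curdlan as standard, then scaled to viable cells from XTT relative to growth control. Results are means with standard deviation.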

[8] = Antifungal activity against Madurella mycetomatis isolate 83 by XTT assay; format: functional; how it was run: as §1
[9] = Antifungal activity against Madurella mycetomatis isolate 49 by XTT assay; format: functional; how it was run: as §1
[10] = Antifungal activity against Madurella mycetomatis isolate 46 by XTT assay; format: functional; how it was run: as §1
[11] = Antifungal activity against Madurella mycetomatis isolate 54 by XTT assay; format: functional; how it was run: as §1
Aspergillus fumigatus [12] = assay: Antifungal activity against Aspergillus fumigatus ATCC 204305 by XTT assay; format: functional; conditions: for minimal effective concentration: read-out: MEC
How it was run: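 XTT viability assay in RPMI, run independently in triplicate, with a conidial inoculum. Twofold dilutions from 0.007 to 128 mg/liter for echinocandins and 0.016 to 16 mg/liter for KTZ. Drugs dissolved in DMSO, except micafungin in normal saline. MIC is the first concentration giving more than 80% spectrophotometric reduction. MEC is the first concentration with altered growth.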

[13] = Antifungal activity against Madurella mycetomatis isolate 43 by XTT assay; format: functional; how it was run: as §1
[14] = Antifungal activity against Madurella mycetomatis isolate 55 by XTT assay; format: functional; how it was run: as §1
[15] = Antifungal activity against Madurella mycetomatis isolate 52 by XTT assay; format: functional; how it was run: as §1
[16] = Antifungal activity against Madurella mycetomatis isolate 64 by XTT assay; format: functional; how it was run: as §1
[17] = Antifungal activity against Madurella mycetomatis isolate 68 by XTT assay; format: functional; how it was run: as §1
[18] = Antifungal activity against Madurella mycetomatis isolate 73 by XTT assay; format: functional; how it was run: as §1
Aspergillus fumigatus [19] = assay: Inhibition of beta-1,3-D-glucan synthesis in Aspergillus fumigatus ATCC 204305 after 48 hrs by […] assay; format: functional, organism-based
How it was run: as §2, with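 “conidial” for “hyphal”, “48 h.” for “7 days at 37°C.”, “corrected” for “scaled”, “by XTT.” for “from XTT relative to growth control.”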

In the case of CC[C@H](C)C[C@H](C)CCCCCCCCC(=O)N[C@H]1C[C@@H](O)[C@@H](NCCN)NC(=O)[C@@H]2[C@@H](O)CCN2C(=O)[C@H]([C@H](O)CCN)NC(=O)[C@H]([C@H](O)[C@@H](O)c2ccc(O)cc2)NC(=O)[C@@H]2C[C@@H](O)CN2C(=O)[C@H]([C@@H](C)O)NC1=O [CASPOFUNGIN], the MIC [1] is reported as 128 µg/mL (≈ 117 µM), the MIC [2] is reported as 64 µg/mL (≈ 58.5 µM) and the MIC [3] is reported as 64 µg/mL (≈ 58.5 µM). It also gave an MIC [4] of 128 µg/mL (≈ 117 µM), an MIC [5] of 16 µg/mL (≈ 14.6 µM) and an MIC [6] of 128 µg/mL (≈ 117 µM). The MIC [7] was 64 µg/mL (≈ 58.5 µM), the inhibition (Madurella mycetomatis) was “inactive” and the MIC [8] was 128 µg/mL (≈ 117 µM). It also gave an MIC [9] of 32 µg/mL (≈ 29.3 µM), an MIC [10] of 64 µg/mL (≈ 58.5 µM) and an MIC [11] of 64 µg/mL (≈ 58.5 µM). It also gave an MIC (Aspergillus fumigatus [12]) of 128 µg/mL (≈ 117 µM), a minimal effective concentration (Aspergillus fumigatus [12]) of 0.125 µg/mL and an MIC [13] of 128 µg/mL (≈ 117 µM). It also gave an MIC [14] of 128 µg/mL (≈ 117 µM), an MIC [15] of 128 µg/mL (≈ 117 µM) and an MIC [16] of 64 µg/mL (≈ 58.5 µM). For the same compound, the MIC [17] was 64 µg/mL (≈ 58.5 µM) and the MIC [18] was 64 µg/mL (≈ 58.5 µM).
For CCCCCOc1ccc(-c2ccc(-c3ccc(C(=O)N[C@H]4C[C@@H](O)[C@@H](O)NC(=O)[C@@H]5[C@@H](O)[C@@H](C)CN5C(=O)[C@H]([C@@H](C)O)NC(=O)[C@H]([C@H](O)[C@@H](O)c5ccc(O)cc5)NC(=O)[C@@H]5C[C@@H](O)CN5C(=O)[C@H]([C@@H](C)O)NC4=O)cc3)cc2)cc1 [ANIDULAFUNGIN] ({pTerphenylCO(4''-OnC5H11)}-[Orn(4R-OH,5R-OH)]T[Hyp][hTyr(3S-OH,4S-OH)]T[Pro(3S-OH,4S-Me)]; lactam 1-C), the MIC [1] was greater than 128 µg/mL, the MIC [2] was greater than 128 µg/mL and the MIC [3] was greater than 128 µg/mL. The MIC [4] was greater than 128 µg/mL, the MIC [5] was 0.5 µg/mL (≈ 0.438 µM) and the MIC [6] was greater than 128 µg/mL. For the same compound, the MIC [7] was greater than 128 µg/mL, the inhibition (Madurella mycetomatis) was “inactive” and the MIC [8] was greater than 128 µg/mL. The MIC [9] was greater than 128 µg/mL, the MIC [10] was greater than 128 µg/mL and the MIC [11] was greater than 128 µg/mL. The MIC (Aspergillus fumigatus [12]) was greater than 128 µg/mL, the minimal effective concentration (Aspergillus fumigatus [12]) was less than 0.007 µg/mL and the MIC [13] was greater than 128 µg/mL. The MIC [14] was greater than 128 µg/mL, the MIC [15] was greater than 128 µg/mL and the MIC [16] was greater than 128 µg/mL. For the same compound, the MIC [17] was greater than 128 µg/mL, the inhibition (Aspergillus fumigatus [19]) was “inactive” and the MIC [18] was greater than 128 µg/mL.
Work on CCCCCOc1ccc(-c2cc(-c3ccc(C(=O)N[C@H]4C[C@@H](O)[C@@H](O)NC(=O)[C@@H]5[C@@H](O)[C@@H](C)CN5C(=O)[C@H]([C@H](O)CC(N)=O)NC(=O)[C@H]([C@H](O)[C@@H](O)c5ccc(O)c(OS(=O)(=O)O)c5)NC(=O)[C@@H]5C[C@@H](O)CN5C(=O)[C@H]([C@@H](C)O)NC4=O)cc3)no2)cc1 [MICAFUNGIN] (X1-[Orn(4R-OH,5R-OH)]T[Hyp][hTyr(3S-OH,4S-OH,3'-OSO3H)][Gln(3R-OH)][Pro(3S-OH,4S-Me)]; lactam 1-C) yielded an MIC [1] greater than 128 µg/mL, an MIC [2] greater than 128 µg/mL and an MIC [3] greater than 128 µg/mL. It also gave an MIC [4] greater than 128 µg/mL, an MIC [5] of 8 µg/mL (≈ 6.3 µM) and an MIC [6] greater than 128 µg/mL. The MIC [7] was greater than 128 µg/mL, the inhibition (Madurella mycetomatis) was “inactive” and the MIC [8] was 128 µg/mL (≈ 101 µM). It also gave an MIC [9] greater than 128 µg/mL, an MIC [10] greater than 128 µg/mL and an MIC [11] greater than 128 µg/mL. It also gave an MIC [13] of 128 µg/mL (≈ 101 µM), an MIC [14] greater than 128 µg/mL and an MIC [15] greater than 128 µg/mL. The MIC [16] was greater than 128 µg/mL, the MIC [17] was greater than 128 µg/mL and the inhibition (Aspergillus fumigatus [19]) was “inactive”. For the same compound, the MIC [18] was greater than 128 µg/mL.
Compound CC(=O)N1CCN(c2ccc(OCC3COC(Cn4ccnc4)(c4ccc(Cl)cc4Cl)O3)cc2)CC1 (configuration not stated) has an MIC [1] of 1 µg/mL (≈ 1.88 µM), an MIC [2] of 0.063 µg/mL (≈ 0.119 µM) and an MIC [3] of 0.031 µg/mL (≈ 0.0583 µM). It also gave an MIC [4] of 0.063 µg/mL (≈ 0.119 µM), an MIC [5] of 0.125 µg/mL (≈ 0.235 µM) and an MIC [6] of 0.063 µg/mL (≈ 0.119 µM). It also gave an MIC [7] of 0.25 µg/mL (≈ 0.47 µM), an MIC [8] of 0.125 µg/mL (≈ 0.235 µM) and an MIC [9] of 0.031 µg/mL (≈ 0.0583 µM). The MIC [10] was 0.016 µg/mL (≈ 0.0301 µM), the MIC [11] was 0.031 µg/mL (≈ 0.0583 µM) and the MIC [13] was 0.063 µg/mL (≈ 0.119 µM). The MIC [14] was 0.25 µg/mL (≈ 0.47 µM), the MIC [15] was 0.25 µg/mL (≈ 0.47 µM) and the MIC [16] was 0.063 µg/mL (≈ 0.119 µM). For the same compound, the MIC [17] was 0.125 µg/mL (≈ 0.235 µM) and the MIC [18] was 0.063 µg/mL (≈ 0.119 µM).

Source: ChEMBL document CHEMBL1671690, “Madurella mycetomatis is not susceptible to the echinocandin class of antifungal agents” (2010)
